According to ChEMBL document CHEMBL3227952, “Potential organ- or tumor-imaging agents. 18. Radioiodinated diamines and bisquaternaries” (J Med Chem, 1979):

Columns and labels:
Conditions in all cases: in vivo
[1] = Drug uptake in Sprague-Dawley rat diaphragm at 6.3 uCi, iv after 2 hrs by liquid scintillation counting; type: ADME, organism-based
Summary of the method: (§1)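 Adult male Sprague-Dawley rats (200–420 g) got ¹⁴C-labelled bisquaternary (20.9 µCi/mg) in saline, 0.1 mL, by tail vein under ether anesthesia. Five rats per time point were exsanguinated under ether. Organs were excised, rinsed, blotted and weighed. Duplicate samples underwent liquid scintillation counting, with quench corrected by the external standard-channels ratio. Results are % administered dose/g, mean ± SEM.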

Adrenal [2] = experiment: Drug uptake in Sprague-Dawley rat adrenal at 6.3 uCi, iv after 0.5 hrs by liquid scintillation counting; type: ADME, organism-based, Adrenal gland; summary of the method: as §1
Spleen [3] = experiment: Drug uptake in Sprague-Dawley rat spleen at 6.3 uCi, iv after 2 hrs by liquid scintillation counting; type: ADME, organism-based
Summary of the method: (§2)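 [¹⁴C]Hexamethonium diiodide in saline (15 mg/5.0 mL), 20.9 μCi/mg, 0.1 mL injected into the tail vein of ether-anesthetized adult male Sprague-Dawley rats (200–420 g). At 0.5 or 2 h rats were exsanguinated under ether and organs excised, rinsed, blotted and weighed. Duplicate samples were counted by liquid scintillation, with quench corrected by external standard-channels ratio. Results are % administered dose/g, mean ± SEM, five rats.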

Lung [4] = experiment: Drug uptake in Sprague-Dawley rat lung at 6.3 uCi, iv after 0.5 hrs by liquid scintillation counting; type: ADME, organism-based; summary of the method: as §1
[5] = Drug uptake in Sprague-Dawley rat intervertebral disk at 6.3 uCi, iv after 2 hrs by liquid scintillation counting; type: ADME, organism-based; summary of the method: as §1
[6] = Drug uptake in Sprague-Dawley rat trachea at 6.3 uCi, iv after 2 hrs by liquid scintillation counting; type: ADME, organism-based; summary of the method: as §2
[7] = Drug uptake in Sprague-Dawley rat intervertebral disk at 6.3 uCi, iv after 0.5 hrs by liquid scintillation counting; type: ADME, organism-based; summary of the method: as §1
Pancreas [8] = experiment: Drug uptake in Sprague-Dawley rat pancreas at 6.3 uCi, iv after 0.5 hrs by liquid scintillation counting; type: ADME, organism-based; summary of the method: as §1
Brain [9] = experiment: Drug uptake in Sprague-Dawley rat brain at 6.3 uCi, iv after 2 hrs by liquid scintillation counting; type: ADME, organism-based; summary of the method: as §1
Heart [10] = experiment: Drug uptake in Sprague-Dawley rat heart at 6.3 uCi, iv after 0.5 hrs by liquid scintillation counting; type: ADME, organism-based; summary of the method: as §1
Testes [11] = experiment: Drug uptake in Sprague-Dawley rat testes at 6.3 uCi, iv after 0.5 hrs by liquid scintillation counting; type: ADME, organism-based, Testis; summary of the method: as §2
[12] = Drug uptake in Sprague-Dawley rat meninges at 6.3 uCi, iv after 0.5 hrs by liquid scintillation counting; type: ADME, organism-based; summary of the method: as §1
Heart [13] = experiment: Drug uptake in Sprague-Dawley rat heart at 6.3 uCi, iv after 2 hrs by liquid scintillation counting; type: ADME, organism-based; summary of the method: as §1
[14] = Drug uptake in Sprague-Dawley rat trachea at 6.3 uCi, iv after 0.5 hrs by liquid scintillation counting; type: ADME, organism-based; summary of the method: as §2
Testes [15] = experiment: Drug uptake in Sprague-Dawley rat testes at 6.3 uCi, iv after 2 hrs by liquid scintillation counting; type: ADME, organism-based, Testis; summary of the method: as §2
Pancreas [16] = experiment: Drug uptake in Sprague-Dawley rat pancreas at 6.3 uCi, iv after 2 hrs by liquid scintillation counting; type: ADME, organism-based; summary of the method: as §1
[17] = Drug uptake in Sprague-Dawley rat meninges at 6.3 uCi, iv after 2 hrs by liquid scintillation counting; type: ADME, organism-based; summary of the method: as §1
Kidney [18] = experiment: Drug uptake in Sprague-Dawley rat kidney at 6.3 uCi, iv after 2 hrs by liquid scintillation counting; type: ADME, organism-based; summary of the method: as §1
Adrenal [19] = experiment: Drug uptake in Sprague-Dawley rat adrenal at 6.3 uCi, iv after 2 hrs by liquid scintillation counting; type: ADME, organism-based, Adrenal gland; summary of the method: as §1
Liver [20] = experiment: Drug uptake in Sprague-Dawley rat liver at 6.3 uCi, iv after 0.5 hrs by liquid scintillation counting; type: ADME, organism-based; summary of the method: as §1
Thyroid gland [21] = experiment: Drug uptake in Sprague-Dawley rat thyroid at 6.3 uCi, iv after 2 hrs by liquid scintillation counting; type: ADME, organism-based; summary of the method: as §2
Liver [22] = experiment: Drug uptake in Sprague-Dawley rat liver at 6.3 uCi, iv after 2 hrs by liquid scintillation counting; type: ADME, organism-based; summary of the method: as §1
[23] = Drug uptake in Sprague-Dawley rat diaphragm at 6.3 uCi, iv after 0.5 hrs by liquid scintillation counting; type: ADME, organism-based; summary of the method: as §1
Spleen [24] = experiment: Drug uptake in Sprague-Dawley rat spleen at 6.3 uCi, iv after 0.5 hrs by liquid scintillation counting; type: ADME, organism-based; summary of the method: as §2
Lung [25] = experiment: Drug uptake in Sprague-Dawley rat lung at 6.3 uCi, iv after 2 hrs by liquid scintillation counting; type: ADME, organism-based; summary of the method: as §1
Blood [26] = experiment: Drug uptake in Sprague-Dawley rat blood at 6.3 uCi, iv after 0.5 hrs by liquid scintillation counting; type: ADME, organism-based; summary of the method: as §1
Thyroid gland [27] = experiment: Drug uptake in Sprague-Dawley rat thyroid at 6.3 uCi, iv after 0.5 hrs by liquid scintillation counting; type: ADME, organism-based; summary of the method: as §2
Kidney [28] = experiment: Drug uptake in Sprague-Dawley rat kidney at 6.3 uCi, iv after 0.5 hrs by liquid scintillation counting; type: ADME, organism-based; summary of the method: as §1
Brain [29] = experiment: Drug uptake in Sprague-Dawley rat brain at 6.3 uCi, iv after 0.5 hrs by liquid scintillation counting; type: ADME, organism-based; summary of the method: as §1
Blood [30] = experiment: Drug uptake in Sprague-Dawley rat blood at 6.3 uCi, iv after 2 hrs by liquid scintillation counting; type: ADME, organism-based; summary of the method: as §1

In the case of `C[N+](C)([14CH3])CCCCCC[N+](C)(C)[14CH3].[I-].[I-]`, the Drug uptake [1] is reported as 0.014 % ID/g, the Drug uptake (Adrenal [2]) is reported as 0.104 % ID/g and the Drug uptake (Spleen [3]) is reported as 0.051 % ID/g. The Drug uptake (Lung [4]) was 0.377 % ID/g, the Drug uptake [5] was 0.144 % ID/g and the Drug uptake [6] was 0.127 % ID/g. The Drug uptake [7] was 1.094 % ID/g, the Drug uptake (Pancreas [8]) was 0.079 % ID/g and the Drug uptake (Brain [9]) was 0.018 % ID/g. The Drug uptake (Heart [10]) was 0.145 % ID/g, the Drug uptake (Testes [11]) was 0.097 % ID/g and the Drug uptake [12] was 0.301 % ID/g. It also gave a Drug uptake (Heart [13]) of 0.018 % ID/g, a Drug uptake [14] of 1.35 % ID/g and a Drug uptake (Testes [15]) of 0.022 % ID/g. It also gave a Drug uptake (Pancreas [16]) of 0.016 % ID/g, a Drug uptake [17] of 0.413 % ID/g and a Drug uptake (Kidney [18]) of 1.384 % ID/g. It also gave a Drug uptake (Adrenal [19]) of 0.043 % ID/g, a Drug uptake (Liver [20]) of 0.112 % ID/g and a Drug uptake (Thyroid gland [21]) of 0.047 % ID/g. For the same molecule, the Drug uptake (Liver [22]) was 0.049 % ID/g, the Drug uptake [23] was 0.094 % ID/g and the Drug uptake (Spleen [24]) was 0.123 % ID/g. The Drug uptake (Lung [25]) was 0.137 % ID/g, the Drug uptake (Blood [26]) was 0.31 % ID/g and the Drug uptake (Thyroid gland [27]) was 0.206 % ID/g. The Drug uptake (Kidney [28]) was 2.616 % ID/g, the Drug uptake (Brain [29]) was 0.018 % ID/g and the Drug uptake (Blood [30]) was 0.02 % ID/g.
